Drawing on ChEMBL document CHEMBL3751716, “Identification of 5-Methoxyflavone as a Novel DNA Polymerase-Beta Inhibitor and Neuroprotective Agent against Beta-Amyloid Toxicity” (J Nat Prod, 2015), this text covers Activity and inhibition for seven compounds.

Molecules are shown by their SMILES. Active and inactive are the calls of the source. The rule behind the calls is not given here.

A short description of data set [1]: Cytotoxicity against mouse 88TAg fibroblasts assessed as compound level causing reduction of cell viability incubated for 2 hrs by MTT assay. A digest of the protocol:
(§1)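 Mouse embryonic fibroblasts, 92TAg (wild type) or 88TAg (pol-β null), were seeded 5 × 10^3/well and serum-deprived at treatment. Compound (5-60 μM) was given 2 h, then a 2 h MMS pulse (500 μM for 92TAg, 250 μM for 88TAg). After washout, compound was re-added and viability read 24 h from start by MTT (0.9 mg/mL, 2 h, 37 °C; DMSO lysis; A570). Means ± SEM, 3-9 determinations.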
In general terms: Tetrazolium assays rely on reduction of a dye to a coloured formazan, in cell work by metabolically active cells.

Data set [2] is filed under the species Mus musculus. In words: Effect on cell cycle distribution in against polymerase-beta knock out mouse 88TAg cells assessed as cell accumulation at S-phase at 8 ug/ml incubated for 15 hrs by propidium iodide staining based cytofluorimetric analysis. It counts as functional. A digest of the protocol: (§2)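 Mouse embryonic fibroblasts (wild-type 92TAg; pol-β-null 88TAg) grown in DMEM with 10% FBS at 37 °C and 5% CO2. Synchronized in 0.2% FBS medium for 72 h, then returned to 10% FBS medium with compound for 15 h. Cell-cycle phase percentages scored by cytofluorimetry of propidium iodide-labeled cells. Experiments run at least in triplicate, one-way ANOVA.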

The species entered for data set [3] is Mus musculus. In words: Effect on cell cycle distribution in against mouse 92TAg cells assessed as cell accumulation at S-phase at 8 ug/ml incubated for 15 hrs by propidium iodide staining based cytofluorimetric analysis. It counts as functional. A digest of the protocol:
as §2

The nature of data set [4]: Cytotoxicity against Sprague-Dawley rat cortical neurons at 50 uM by MTT assay. Particulars: cortical neurone.
Data set [5] addresses DNA polymerase beta (Homo sapiens) (UniProt P06746). The settings on record: 50 uM.
A short description of data set [6]: Cytotoxicity against mouse 88TAg fibroblasts assessed as reduction of cell viability at 60 uM incubated for 2 hrs by MTT assay. A digest of the protocol:
as §1

In data set [7] the test system is DNA polymerase beta (Mus musculus). In words: Inhibition of DNA polymerase-beta in mouse wild-type 92TAg cells assessed as increase in MMS toxicity at 1 to 60 uM incubated for 2 hrs prior to MMS challenge for 2 hrs followed by post wash compound addition measured after 24 hrs by MTT assay.

Consider `Cc1ccccc1Nc1nc2ccc([N+](=O)[O-])cc2nc1Nc1ccccc1C`, for which, in data set [1], the Activity result is “<= 90%”.

Take `C[C@@]1(CO)[C@H](O)CC[C@@]2(C)[C@H]1CC[C@H]1C[C@@H]3C[C@@]12CC[C@]3(O)CO`: the outcome in the data set listed under Mus musculus [2] and in the data set listed under Mus musculus [3] was Active.

With `C[C@H](C(=O)O)c1cccc(C(=O)c2ccccc2)c1` [DEXKETOPROFEN], the Activity result in data set [1] is recorded as “Non-toxic”.

As for `CC1(C)CC[C@]2(C(=O)O)CC[C@]3(C)C(=CC[C@@H]4[C@@]5(C)CC[C@H](O)C(C)(C)[C@@H]5CC[C@]43C)[C@@H]2C1` [OLEANOLIC_ACID], the Activity result in data set [4] was “Toxic”. Further, the inhibition entry in data set [5] was “Active”.

On to `c1ccc2c(c1)c1ccccc1n2Cn1c2ccccc2c2ccccc21`, for which, in data set [1], the Activity entry is “<= 90%”.

Consider `O=c1cc(-c2ccccc2O)oc2c1ccc1ccccc12`, for which the figures for the Activity in data set [1] and in data set [6] were 10 µM and “<= 90%”, respectively.

For the compound `CC1(C)NCCC12C(=O)N(Cc1ccccc1)c1ccccc12` (stereo unspecified), the Activity result in data set [1] was “Non-toxic”. Moreover, in data set [7], the inhibition result is “inactive”.
